Compound activity (PubChem BioAssay)
Rows were chosen to be rich in hits. Some 4.1% of all compounds tested hit in one or more screens of this group.
H9c2 TAG inh: reduces triacylglycerol accumulation in H9c2 cells | inhibition, % at 12.5 µM | 230,000 compounds, 0.66% hits | Nile Red lipid (TAG) fluorescence; cells loaded with 200 µM oleic acid;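 active = pattern-corrected inhibition of lipid staining of at least 50% with the nuclear-stain viability signal not falling by more than 50%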
Efflux pump inh: inhibitors of Candida antifungal efflux pumps expressed in yeast; 330,000 compounds, 0.44% hits; inhibition, % at 10 µM; S. cerevisiae Candida pump triplex, Nile Red efflux;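 active = plate passing quality check with inhibition over a set limit, or well fluorescence over plate mean plus 4 SD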;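 note: Nile Red retained in pooled yeast measured as flow cytometry median fluorescence; higher means more Nile Red kept so more efflux inhibition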
SMARCA2 act: SMARCA2 function activation, primary screen; MG213 cells, MMTV-luciferase reporter, dexamethasone, overnight; activation, % at 9.1 µM; 370,000 compounds, 1% hits; in the data active = activation above about 7.8%
AHR act: human AHR activation; P35869; AHR-responsive luciferase reporter cells, luminescence; activation, % at 5 µM; 320,000 compounds, 2.5% hits; AID 2796; in the data active = activation above about 47%
Target sequence (P35869 whole entry, looked up): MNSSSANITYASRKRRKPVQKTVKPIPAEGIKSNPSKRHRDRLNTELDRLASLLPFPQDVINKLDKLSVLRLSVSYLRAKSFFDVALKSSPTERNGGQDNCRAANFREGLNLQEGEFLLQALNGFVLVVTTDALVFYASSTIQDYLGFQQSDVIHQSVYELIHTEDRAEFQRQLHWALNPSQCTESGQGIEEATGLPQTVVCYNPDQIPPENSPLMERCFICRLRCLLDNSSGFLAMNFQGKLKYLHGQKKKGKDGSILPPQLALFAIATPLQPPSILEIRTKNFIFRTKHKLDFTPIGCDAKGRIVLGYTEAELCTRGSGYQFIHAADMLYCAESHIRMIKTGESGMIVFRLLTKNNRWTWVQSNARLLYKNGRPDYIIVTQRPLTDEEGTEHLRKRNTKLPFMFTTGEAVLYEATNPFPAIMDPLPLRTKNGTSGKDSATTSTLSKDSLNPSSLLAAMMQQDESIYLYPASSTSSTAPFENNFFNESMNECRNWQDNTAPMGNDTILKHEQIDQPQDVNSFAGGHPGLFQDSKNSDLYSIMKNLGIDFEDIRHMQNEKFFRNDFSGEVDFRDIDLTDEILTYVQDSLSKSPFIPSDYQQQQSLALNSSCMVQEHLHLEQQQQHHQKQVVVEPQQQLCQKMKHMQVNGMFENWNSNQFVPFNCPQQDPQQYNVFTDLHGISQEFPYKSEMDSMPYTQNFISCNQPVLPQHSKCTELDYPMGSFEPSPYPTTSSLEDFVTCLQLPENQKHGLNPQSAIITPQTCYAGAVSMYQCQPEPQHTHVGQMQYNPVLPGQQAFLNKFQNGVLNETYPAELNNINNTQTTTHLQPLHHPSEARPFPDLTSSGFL
Tb MetRS inh: blocks T. brucei methionyl-tRNA synthetase activity | inhibition, % at 11.9 µM | 360,000 compounds, 0.4% hits | purified T. brucei MetRS, ATP depletion, Kinase-Glo luminescence;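 active = inhibition above a per-plate cutoff of the control wells' mean inhibition plus 3 SD, cut at about 5.5% in these data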
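technique = Kinase-Glo luminescence, ATP depletion format | system = purified MetRS (methionyl-tRNA synthetase) enzyme from Trypanosoma brucei | timing = 15 min preincubation, 2 h reaction, all 25 °C | evaluation = percent inhibition versus plate control medians | dosing = single dose, 11.9 µM final nominal, 0.9% final DMSO | also added = substrates ATP, L-methionine and bulk Escherichia coli tRNA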
Large screens that a line does not name were inactive.

NNC(=O)c1nc(Cl)c(Cl)c(N)c1Cl	AHR act 77.0
O=C(Nc1cccc(C(F)(F)F)c1)OC1CCC12CCC(c1ccccc1)CC2 (centres undefined)	none (no result: H9c2 TAG inh, Efflux pump inh, AHR act, Tb MetRS inh)
CC(=O)c1c(C)[nH]c(C(=O)NNC(=O)c2ccc(C)cc2)c1C	none
COc1cccc(N=NC2C(=O)N(C(N)=S)N=C2C)c1 (centres undefined)	none
CCOc1ccc(/C=N/NC(=O)c2cc3c(OC)cc(OC)c(OC)c3[nH]2)cc1	AHR act 48 (no result: H9c2 TAG inh)
Cn1ccnc1SCC(=O)n1c2c(c3ccccc31)CCCC2	AHR act 72 (no result: H9c2 TAG inh)
Cc1ccc(C(=O)Nc2cc(Cl)ccc2-n2cncn2)o1	AHR act 58.3
CCn1c(=O)c(-c2cc(=O)[nH][nH]2)c(O)c2ccccc21	none
Nc1c2c(nc3ccc(Br)cc13)N(Cc1ccccc1)CC2	AHR act 50
Oc1nc(Nc2ccc(F)cc2)sc1/C=C1\C=Nc2ccccc21	AHR act 121.7
Cc1ccccc1NC(=O)c1ccc(-n2cncn2)nc1	AHR act 121.2
COC(=O)C1=C(C)N(C)C(=NCc2ccc3c(c2)OCO3)NC1c1cccc(F)c1 (centres undefined)	none (no result: H9c2 TAG inh, Efflux pump inh, AHR act, Tb MetRS inh)
Cn1cc(/C=N/NC(=O)c2cccc([N+](=O)[O-])c2)c2ccccc21	AHR act 68.8 (no result: H9c2 TAG inh)
O=C(CSc1nc2ncc(Cl)cc2[nH]1)c1c[nH]c2ccccc12	AHR act 60
Cc1nc2c(N=Nc3ccccc3F)c(N)nn2c(N)c1C#N	AHR act 60
CN(Cc1cc(Cl)cc(Cl)c1)CC(C(=O)c1ccccc1)c1ccccc1 (centres undefined)	none (no result: Efflux pump inh, AHR act)
Cc1ccc2cc3c(nc2c1)N(c1ccccc1)CC3	AHR act 66.5
COC(=O)[C@]12C[C@H](CC(=O)N3CCN(C(=O)c4ccco4)CC3)C(=O)N(Cc3ccc(Cl)cc3Cl)C1=C[C@H](C(C)(C)C)O[C@@H]2C	none (no result: H9c2 TAG inh, Efflux pump inh, AHR act, Tb MetRS inh)
CCN(CC)c1ccc(/C=C(\C#N)c2ccccn2)cc1	none (no result: H9c2 TAG inh, SMARCA2 act)
c1ccc2c(C3=NNC(=NC4CCCCC4)SC3)c[nH]c2c1	AHR act 57
CN(Cc1cc([N+](=O)[O-])c2cccnc2c1O)C1CCCCC1	Efflux pump inh 8.2 (no result: H9c2 TAG inh, SMARCA2 act, Tb MetRS inh)
COc1ccc2cc3cc(C(=O)Nc4ccccc4N4CCN(C)CC4)oc3nc2c1	H9c2 TAG inh 53
COC(=O)[C@@]12CCCCC3=C1N(CCC3)C(=O)[C@H]2CC(=O)N1CCCCC1	none (no result: H9c2 TAG inh, Efflux pump inh, AHR act, Tb MetRS inh)
COc1cccc(-c2ccc(CC[C@H]3O[C@H]4CC[C@@H](CO)O[C@H]4C[C@H]3NC(=O)c3cnccn3)cc2)c1	none (no result: H9c2 TAG inh, Efflux pump inh, AHR act, Tb MetRS inh)
COC(=O)c1ccc(Cn2ccc3ccc(-c4ccc5ccn(C(=O)c6ccc(C)cc6)c5c4)cc32)cc1	none (no result: H9c2 TAG inh, Efflux pump inh, AHR act, Tb MetRS inh)
COC[C@H]1CCCN1c1cccc2c1S(=O)(=O)N1CC[C@H](C1)O2	none (no result: H9c2 TAG inh, Efflux pump inh, AHR act, Tb MetRS inh)
CCCSc1nc2c(cnn2-c2ccccc2)c(=O)[nH]1	none
C[C@H](CO)N1C[C@H](C)[C@@H](CN(C)C(=O)Nc2ccc(C(F)(F)F)cc2)OCc2cn(nn2)CCCC1=O	none (no result: H9c2 TAG inh, Efflux pump inh, AHR act, Tb MetRS inh)
COc1ccc(NC(=O)Nc2c(O)ccc3ccccc23)cc1	AHR act 67.4
CC(C)(O)CNC(=O)C(Cc1ccccc1)N1C(=O)c2ccccc2C1=O (centres undefined)	none (no result: H9c2 TAG inh)
COC(=O)C1(F)C(=O)NC(=O)NC1OC (centres undefined)	none (no result: H9c2 TAG inh, Efflux pump inh, AHR act, Tb MetRS inh)
c1cncc(-c2nc3c(ccc4ccccc43)[nH]2)c1	AHR act 127 (no result: H9c2 TAG inh)
CSc1ccccc1C(=O)Nc1cc(C)ccc1C	none (no result: H9c2 TAG inh)
N=c1c2c(-c3ccccc3)c(-c3ccccc3)n(CCc3ccccc3)c2ncn1CCO	none (no result: H9c2 TAG inh, Efflux pump inh, AHR act, Tb MetRS inh)
CN1CCN(C(=O)c2ccc(Cn3cc(Cl)cn3)o2)CC1	SMARCA2 act 7.9 (no result: H9c2 TAG inh)
CN1CCCCC(NC(=O)c2ccccc2)C1=O (centres undefined)	none (no result: H9c2 TAG inh, Efflux pump inh, AHR act, Tb MetRS inh)
O=C(CSc1ccc2nnc(-c3ccccn3)n2n1)Nc1nccs1	AHR act 55
CCc1nc2c(sc3nc4c(cc32)COC(C)(C)C4)c(=O)n1Cc1ccco1	AHR act 53
Cc1nn2c(NCCCn3ccnc3)cc(C(C)C)nc2c1-c1ccccc1	AHR act 48
Fc1ccc(C2=CC(c3ccc(Br)o3)n3ncnc3N2)cc1 (centres undefined)	AHR act 86.5 (no result: H9c2 TAG inh, SMARCA2 act)
Cc1c(N=Cc2c(O)n(C)c(=O)c3ccccc23)c(=O)n(-c2ccccc2)n1C	none (no result: H9c2 TAG inh, SMARCA2 act)
O=C(Cn1nnc(-c2ccccc2NC(=O)c2ccccc2F)n1)NCc1ccco1	none
Cn1c(=O)cc(SCC(=O)N2CCN(c3ccccn3)CC2)c2ccccc21	AHR act 64
Cc1ccc(C(=O)NC(=S)Nc2ccc(N3CCOCC3)cc2)c(C)c1	SMARCA2 act 7.9
NC(=O)C(CC(=O)O)NC(=O)[C@@H]1CCCNc2c(I)cc([N+](=O)[O-])cc2C(=O)N[C@@H](CO)C(=O)N[C@@H](Cc2ccc(O)cc2)C(=O)N1 (some centres undefined)	Tb MetRS inh 41 (no result: SMARCA2 act)
COc1ccc(-c2cc(C(=O)Nc3ccccc3O)c3ccccc3n2)cc1OC	none
CN(C)CC(C(=O)c1ccccc1)c1ccccc1 (centres undefined)	H9c2 TAG inh 65
COc1cc(OC)cc(-c2c(C#Cc3ccsc3)c3cc(-c4ccc(CN5CCOCC5)cc4)ccc3n2C)c1	none
C[C@@H]1C[C@@H]2OC(=O)[C@]3(C)[C@H]2[C@@H](OC3(C)O)[C@]2(C)C(=O)C=C[C@H]12 (some centres undefined)	none
COc1cc(NC(=O)c2ccc([N+](=O)[O-])o2)ccc1NC(=O)c1ccco1	none (no result: H9c2 TAG inh)
CC(C)CN1C(=O)C[C@]2(C(=O)N(C)c3ccc(NS(=O)(=O)c4ccc(F)cc4)cc32)C1c1ccccc1 (some centres undefined)	none (no result: H9c2 TAG inh, Efflux pump inh, AHR act, Tb MetRS inh)
Cc1cc(=O)oc2cc(OCC(=O)Nc3nnc(CC(C)C)s3)ccc12	none
CCn1c(SCC(=O)Nc2ccccc2-c2ccccc2)nnc1-c1ccc(C)cc1	none (no result: H9c2 TAG inh, Efflux pump inh, AHR act, Tb MetRS inh)
Cc1[nH]c2ccccc2c1C(c1ccccn1)N1CCCC1 (centres undefined)	none
Clc1ccc(C2=NCCn3nc4ccccc4c32)cc1	AHR act 79
CCOc1ncnc2c1sc1nc(C)cc(C)c12	none
CC1(C(=O)N2CCC(Oc3cccnc3)CC2)CC1	none (no result: H9c2 TAG inh, Efflux pump inh, AHR act, Tb MetRS inh)
Cc1cc(C)nc(SCC(=O)c2c(N)n(C)c(=O)n(C)c2=O)n1	AHR act 50 (no result: H9c2 TAG inh)
O=C1/C(=N\S(=O)(=O)c2cccs2)C([n+]2ccccc2)=C([O-])c2ccccc21	H9c2 TAG inh 76
CC(C)c1c(O)cc(-c2ccncc2)n(-c2ccc(Cl)cc2)c1=O	SMARCA2 act 14 (no result: H9c2 TAG inh)
COc1ccc(C(=O)Nc2c(O)ccc3ccccc23)cc1OC	AHR act 53.1
CCN(CC)C(=O)CC[C@@H]1CC[C@]2(CCCN(C(=O)c3ccco3)C2)O1	none (no result: H9c2 TAG inh, Efflux pump inh, AHR act, Tb MetRS inh)
O=C(Nc1ccc(F)cc1)c1c(Cl)nc2ccccn12	AHR act 57.6
